Data set [1] can be described thus: Half life after intravenous administration in rat. Format: ADME, organism-based. The note with it: in vivo.
A short description of data set [2]: Oral bioavailability in rat. Format: ADME, organism-based. The note with it: in vivo.
Data set [3] deals with T1, B1 bradykinin receptor (Rattus norvegicus, UniProt P97583).
T1 sequence (P97583 whole entry): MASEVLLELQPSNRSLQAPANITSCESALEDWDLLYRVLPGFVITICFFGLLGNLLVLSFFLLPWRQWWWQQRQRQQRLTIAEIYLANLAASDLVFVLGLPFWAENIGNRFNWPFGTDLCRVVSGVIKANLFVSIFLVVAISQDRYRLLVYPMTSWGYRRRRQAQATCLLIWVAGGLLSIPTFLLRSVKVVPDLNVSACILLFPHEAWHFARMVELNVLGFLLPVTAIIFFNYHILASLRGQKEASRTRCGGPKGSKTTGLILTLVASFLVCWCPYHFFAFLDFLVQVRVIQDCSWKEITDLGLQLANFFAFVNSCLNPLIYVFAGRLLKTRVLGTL
Description: Compound was tested for inhibition against rat Bradykinin receptor B1 using FLIPR assay.

For data set [4], the target named is T1, B1 bradykinin receptor. Description: Compound was tested for inhibition against rat Bradykinin receptor B1. Put shortly:
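Radioligand binding using the appropriate radioligand on CHO cells stably expressing rat bradykinin B1 receptor; Ki (nM) determined radiometrically; interassay variability about 10%.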

Data set [5] addresses T2, B1 bradykinin receptor (Homo sapiens, UniProt P46663).
T2 sequence (P46663 whole entry): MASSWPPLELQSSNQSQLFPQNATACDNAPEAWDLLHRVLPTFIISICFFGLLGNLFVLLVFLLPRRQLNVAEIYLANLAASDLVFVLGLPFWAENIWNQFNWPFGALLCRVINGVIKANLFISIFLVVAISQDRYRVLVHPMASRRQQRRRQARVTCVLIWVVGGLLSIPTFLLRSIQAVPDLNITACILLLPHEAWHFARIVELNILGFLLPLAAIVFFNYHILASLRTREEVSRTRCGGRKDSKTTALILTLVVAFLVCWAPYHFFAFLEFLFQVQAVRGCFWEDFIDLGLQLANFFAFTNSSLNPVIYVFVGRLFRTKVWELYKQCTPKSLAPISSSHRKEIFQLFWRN
Description: Compound was tested for inhibition against human bradykinin B1 receptor using FLIPR assay.

The target of data set [6] is T2, B1 bradykinin receptor. Description: Inhibition of human bradykinin B1 receptor.

Take `CCCN1C(=O)[C@H](NC(=O)Nc2ccc(N3CCN(c4ccncc4)CC3)cc2)N=C(CCc2ccccc2)c2ccccc21`: in data set [1], the half-life (in general, the time in which the quantity being followed falls by half) is 162 min. In addition, the bioavailability (in general, the share of a dose that reaches the circulation, judged against a reference dose that is usually intravenous) in data set [2] stood at 3.4%. Further, inhibition in data set [3] was half-maximal at 2.8 nM (IC50). For the same compound, the Ki (in general, a measure of affinity in units of concentration, obtained from inhibition or displacement) in data set [4] came out at 0.92 nM.

In data set [1], `CCCN1C(=O)[C@H](NC(=O)Nc2ccc(N3CCC(N4CCCCC4)CC3)cc2)N=C(C2CCCCC2)c2ccccc21` had a half-life of 192 min. For the same compound, the bioavailability in data set [2] stood at 10%. Moreover, the IC50 (as a rule, the concentration at which inhibition is half-maximal) in data set [5] was found to be 24.7 nM; in data set [3], 59 nM. Further, the Ki in data set [6] was found to be 5.73 nM; in data set [4], 18.3 nM.

Compound `CCCN1C(=O)[C@H](NC(=O)Nc2ccc(N3CCC(N4CCCCC4)CC3)cc2)N=C(CCc2ccccc2)c2ccccc21` showed a half-life in data set [1] of 144 min. In data set [2], this compound gave a bioavailability of 4.9%. Also, the results for the IC50 in data set [5] and in data set [3] were 4.83 nM and 7.25 nM, respectively. The Ki in data set [6] was determined as 1.37 nM; in data set [4], 1.97 nM.

In the case of `CCCN1C(=O)[C@H](NC(=O)Nc2ccc(N3CCN(c4ccncc4)CC3)cc2)N=C(C2CCCCC2)c2ccccc21`, in data set [1], the half-life was 138 min. In data set [2], this compound had a bioavailability of 2.5%. Moreover, the IC50 in data set [5] came to 8 nM; in data set [3], 24.2 nM. This compound also showed a Ki in data set [6] of 1.33 nM.

Take `CCCN1C(=O)[C@H](NC(=O)Nc2ccc(N3CCC(N4CCCCC4)CC3)cc2)N=C(c2ccc(C)cc2)c2ccccc21`: the half-life in data set [1] is 258 min. For the same compound, the bioavailability in data set [2] is 32%. In addition, the results for the 50% inhibitory concentration (IC50) in data set [5] and in data set [3] were 64.5 nM and 27 nM, respectively. The Ki was determined as 13.4 nM in data set [6] and 17 nM in data set [4].

`CCCN1C(=O)[C@@H](NC(=O)Nc2ccc(N3CCC(N4CCCCC4)CC3)cc2)N=C(C2CCCCC2)c2ccccc21` showed an IC50 in data set [5] of 2200 nM. In data set [6], this compound showed a Ki of 1020 nM.

As to `CCCN1C(=O)C(NC(=O)Nc2ccc(N3CCN(c4ccccc4)CC3)cc2)N=C(C2CCCCC2)c2ccccc21` (configuration not stated), the Ki in data set [6] was over 10000 nM.

In data set [6], `CCCN1C(=O)C(NC(=O)Nc2ccc(N3CCN(c4ccccn4)CC3)cc2)N=C(C2CCCCC2)c2ccccc21` (configuration not stated) gave a Ki of 97.5 nM.

Take `CCCN1C(=O)C(NC(=O)Nc2ccc(N3CCCCC3)cc2)N=C(C2CCCCC2)c2ccccc21` (configuration not stated): in data set [6], the Ki is over 10000 nM.

In turn, `CCCN1C(=O)C(NC(=O)Nc2ccc(N3CCN(c4cccnc4)CC3)cc2)N=C(C2CCCCC2)c2ccccc21` (configuration not stated) yielded a Ki in data set [6] of 85 nM.

`O=C(CCCN1C(=O)CN=C(C2CCCCC2)c2ccccc21)Nc1ccc(N2CCC(N3CCCCC3)CC2)cc1` yielded a Ki in data set [6] of 141 nM.

Regarding `CCCN1C(=O)C(NC(=O)Nc2ccc(N3CCC(c4ccncc4)CC3)cc2)N=C(CCc2ccccc2)c2ccccc21` (configuration not stated), in data set [6], the affinity corresponds to a Ki of 55 nM.

Turning to `CCCN1C(=O)C(NC(=O)Nc2ccc(N3CCC(N(C)C)CC3)cc2)N=C(C2CCCCC2)c2ccccc21` (configuration not stated), the IC50 in data set [5] came to 164 nM. Moreover, in data set [6], the Ki is 28 nM.

Values taken from ChEMBL document CHEMBL1144876, “Benzodiazepines as potent and selective bradykinin B1 antagonists” (J Med Chem, 2003).
